Legend:
[1] = molecular target: Envelope glycoprotein gp160 (Human immunodeficiency virus type 1 group M subtype B (isolate YU-2)(HIV-1), UniProt P35961); test: Binding affinity to HIV1 YU2 gp120 by isothermal titration calorimetry assay; design: species or system Human immunodeficiency virus type 1 (isolate YU2)
Outline: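 ITC at 25 °C. Cell held gp120 at about 2 μM in PBS pH 7.4 with 2% DMSO. Heat per injection taken from the integrated signal. Kd from a single run unless noted otherwise.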

[2] = test system: Human immunodeficiency virus 1; test: Antiviral activity against recombinant HIV1 YU2 in Cf2Th-CCR5 cells assessed as viral infectivity by luciferase assasy relative to JRC-II-191; type: functional, isolate YU2

## CCCN1CCCC(NC(=O)C(=O)Nc2ccc(Cl)c(F)c2)C1 (stereo not given)
[1]; read-out: Kd
  Kd: 3300 nM
[2]
  fold change (FC): 0.5

## CC1(C)CC(CNC(=O)C(=O)Nc2ccc(Cl)c(F)c2)CC(C)(C)N1
[1]; read-out: Kd
  Kd: 2200 nM
[2]
  fold change (FC): 0.09

## CN1CCC(NC(=O)C(=O)Nc2ccc(Cl)c(F)c2)CC1
[1]; read-out: Kd
  Kd: 9400 nM
[2]
  fold change (FC): 0.1

## CCCN1CCC(NC(=O)C(=O)Nc2ccc(Cl)c(F)c2)CC1
[1]; read-out: Kd
  Kd: 4200 nM
[2]
  fold change (FC): 0.2

## CC(C)N1CCC(NC(=O)C(=O)Nc2ccc(Cl)c(F)c2)CC1
[1]; read-out: Kd
  Kd: 1900 nM
[2]
  fold change (FC): 0

## O=C(NCC1CCNCC1)C(=O)Nc1ccc(Cl)c(F)c1
[1]; read-out: Kd
  Kd: 3000 nM
[2]
  fold change (FC): 0

## CN1CCC(CNC(=O)C(=O)Nc2ccc(Cl)c(F)c2)CC1
[1]; read-out: Kd
  Kd: 4300 nM
[2]
  fold change (FC): 0.3

## CC1(C)CC(NC(=O)C(=O)Nc2ccc(Cl)c(F)c2)CC(C)(C)C1
[1]
  Kd: Not Active
[2]
  fold change (FC): 0.1

## CC1(C)CC(NC(=O)C(=O)Nc2ccc(Cl)c(F)c2)CC(C)(C)O1
[1]; read-out: Kd
  Kd: 1000 nM
[2]
  fold change (FC): 0

## CN1CCCC(NC(=O)C(=O)Nc2ccc(Cl)c(F)c2)C1 (stereo not given)
[1]; read-out: Kd
  Kd: 4200 nM
[2]
  fold change (FC): 0.7

## CN1CCCC(CNC(=O)C(=O)Nc2ccc(Cl)c(F)c2)C1 (stereo not given)
[1]; read-out: Kd
  Kd: 2500 nM
[2]
  fold change (FC): 0.3

## CC(C)N1CCCCC1CCNC(=O)C(=O)Nc1ccc(Cl)c(F)c1 (stereo not given)
[1]; read-out: Kd
  Kd: 2300 nM
[2]
  fold change (FC): 0

## Cc1n[nH]c(C)c1CNC(=O)C(=O)Nc1ccc(Cl)c(F)c1
[1]; read-out: Kd
  Kd: 4000 nM
[2]
  fold change (FC): 0.1

## O=C(NC[C@@]12CCC[C@@H]1CNC2)C(=O)Nc1ccc(Cl)c(F)c1
[1]; read-out: Kd
  Kd: 3100 nM
[2]
  fold change (FC): 0

## O=C(NCC1NCCc2ccccc21)C(=O)Nc1ccc(Cl)c(F)c1 (stereo not given)
[1]; read-out: Kd
  Kd: 1200 nM
[2]
  fold change (FC): 0.6

## CCN1CCCC1CNC(=O)C(=O)Nc1ccc(Cl)c(F)c1 (stereo not given)
[1]; read-out: Kd
  Kd: 2100 nM
[2]
  fold change (FC): 0

## O=C(Nc1ccc(Cl)c(F)c1)C(=O)NC1CCNC2(CCC2)C1 (stereo not given)
[1]; read-out: Kd
  Kd: 600 nM
[2]
  fold change (FC): 2.6

## C[C@@H]1CCC[C@H](C)N1CCNC(=O)C(=O)Nc1ccc(Cl)c(F)c1
[1]; read-out: Kd
  Kd: 1600 nM
[2]
  fold change (FC): 0.2

## O=C(NCC1CCCN(CCO)C1)C(=O)Nc1ccc(Cl)c(F)c1 (stereo not given)
[1]; read-out: Kd
  Kd: 3200 nM
[2]
  fold change (FC): 0

## CC1(C)O[C@@H](CN)[C@H](CNC(=O)C(=O)Nc2ccc(Cl)c(F)c2)O1
[1]; read-out: Kd
  Kd: 2600 nM
[2]
  fold change (FC): 1.5
